Experimental data: ChEMBL document CHEMBL3232926, “Design, synthesis and biological evaluation of novel aminomethyl-piperidones based DPP-IV inhibitors” (Bioorg Med Chem Lett, 2014)
Active and inactive are the calls of the source. The rule behind the calls is not given here.

Tests used:
[1] = system: Mus musculus; test: Antidiabetic activity in fed db/db hyperglycemic mouse model assessed as decrease in serum glucose AUC at 3 mg/kg, po measured up to 24 hrs by DPEC-GOD/POD method relative to vehicle-treated control; assay type: functional; set-up: scale not given: the % may be the effect or the level left
Procedure, shortened: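 Fed male-unspecified db/db mice dosed orally at 3 mg/kg, with blood taken at time points up to 24 h. Serum glucose measured promptly by the GOD/POD method on duplicate samples. Glucose AUC compared with vehicle control by two-way ANOVA with Bonferroni post test. Values are mean SEM.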

[2] = biological target: Cytochrome P450 3A4 (Homo sapiens, UniProt P08684); test: Inhibition of human CYP3A4 expressed in Escherichia coli using midazolam as substrate up to 100 uM preincubated for 5 mins followed by NADPH addition measured after 20 mins by HPLC analysis; assay type: ADME
[3] = system: Mus musculus; test: Antidiabetic activity in overnight fasted C57BL/6J mouse assessed as decrease in serum glucose AUC at 3 mg/kg, po administered 0.5 hrs prior to glucose challenge measured up to 240 mins by DPEC-GOD/POD method relative to vehicle-treated control; assay type: functional; set-up: scale not given: the % may be the effect or the level left
Procedure, shortened: (§1)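 Male C57BL/6J mice fasted overnight with water ad libitum. Dosed orally at 3 mg/kg 0.5 h before the oral glucose load. Serum glucose read by the GOD/POD method at 15–240 min on duplicate samples, then 0–240 min AUC taken. Two-way ANOVA with Bonferroni post test against vehicle. Values are mean SEM.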

[4] = Cmax in C57BL/6J mouse at 3 mg/kg, po; assay type: ADME, organism-based; set-up: dose 3 mg/kg, route oral; conditions: in vivo
Procedure, shortened: (§2)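 Single 3 mg/kg oral or iv dose to overnight-fasted male C57BL/6J mice (n = 6). Serial EDTA blood sampling at pre-dose and 0.15–48 h post-dose. Plasma separated at 4 °C, stored at -70 °C and analysed by LC–MS/MS on a C18 column. %F derived against iv AUC. Values are mean SD.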

[5] = biological target: Cytochrome P450 2C19 (Homo sapiens, UniProt P33261); test: Inhibition of human CYP2C19 expressed in Escherichia coli using S-mephenytoin as substrate up to 100 uM preincubated for 5 mins followed by NADPH addition measured after 20 mins by HPLC analysis; assay type: ADME
[6] = system: Mus musculus; test: Antidiabetic activity in fed db/db hyperglycemic mouse model assessed as decrease in serum glucose AUC at 3 mg/kg, po measured up to 2 hrs by DPEC-GOD/POD method relative to vehicle-treated control; assay type: functional; set-up: scale not given: the % may be the effect or the level left
[7] = Oral bioavailability in C57BL/6J mouse at 3 mg/kg; assay type: ADME, organism-based; conditions: in vivo; procedure, shortened: as §2
[8] = biological target: Cytochrome P450 2C9 (Homo sapiens, UniProt P11712); test: Inhibition of human CYP2C9 expressed in Escherichia coli using diclofenac as substrate up to 100 uM preincubated for 5 mins followed by NADPH addition measured after 20 mins by HPLC analysis; assay type: ADME
[9] = AUC in C57BL/6J mouse at 3 mg/kg, iv; assay type: ADME, organism-based; set-up: dose 3 mg/kg, route intravenous; conditions: plasma; procedure, shortened: as §2
[10] = biological target: T1, Cytochrome P450 2C8 (Homo sapiens, UniProt P10632); test: Inhibition of human CYP2C8 expressed in Escherichia coli using paclitaxel as substrate up to 100 uM preincubated for 5 mins followed by NADPH addition measured after 20 mins by HPLC analysis; assay type: ADME
T1 sequence (P10632 whole entry): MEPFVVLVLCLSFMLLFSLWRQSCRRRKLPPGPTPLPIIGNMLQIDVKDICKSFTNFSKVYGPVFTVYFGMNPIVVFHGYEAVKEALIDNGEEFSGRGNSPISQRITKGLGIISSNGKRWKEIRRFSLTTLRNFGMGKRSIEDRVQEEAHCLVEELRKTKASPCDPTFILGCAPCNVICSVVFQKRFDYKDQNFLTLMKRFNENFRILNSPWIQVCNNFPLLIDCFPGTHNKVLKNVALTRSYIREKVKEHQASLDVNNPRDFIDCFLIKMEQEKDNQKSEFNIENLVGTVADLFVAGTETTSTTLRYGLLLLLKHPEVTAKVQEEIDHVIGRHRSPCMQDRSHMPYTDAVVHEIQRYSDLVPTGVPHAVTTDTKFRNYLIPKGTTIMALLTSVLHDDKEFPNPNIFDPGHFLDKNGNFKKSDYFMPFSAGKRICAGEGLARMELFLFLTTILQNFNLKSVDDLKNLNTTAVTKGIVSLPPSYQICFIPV

[11] = AUC (0 to infinity) in C57BL/6J mouse at 3 mg/kg, po; assay type: ADME, organism-based; set-up: time infinity, dose 3 mg/kg, route oral; conditions: plasma; procedure, shortened: as §2
[12] = Tmax in C57BL/6J mouse at 3 mg/kg, po; assay type: ADME, organism-based; set-up: dose 3 mg/kg, route oral; conditions: in vivo; procedure, shortened: as §2
[13] = biological target: T2, Cytochrome P450 1A2 (Homo sapiens, UniProt P05177); test: Inhibition of human CYP1A2 expressed in Escherichia coli using ethoxyresorufin as substrate up to 100 uM preincubated for 5 mins followed by NADPH addition measured after 20 mins by HPLC analysis; assay type: ADME
T2 sequence (P05177 whole entry): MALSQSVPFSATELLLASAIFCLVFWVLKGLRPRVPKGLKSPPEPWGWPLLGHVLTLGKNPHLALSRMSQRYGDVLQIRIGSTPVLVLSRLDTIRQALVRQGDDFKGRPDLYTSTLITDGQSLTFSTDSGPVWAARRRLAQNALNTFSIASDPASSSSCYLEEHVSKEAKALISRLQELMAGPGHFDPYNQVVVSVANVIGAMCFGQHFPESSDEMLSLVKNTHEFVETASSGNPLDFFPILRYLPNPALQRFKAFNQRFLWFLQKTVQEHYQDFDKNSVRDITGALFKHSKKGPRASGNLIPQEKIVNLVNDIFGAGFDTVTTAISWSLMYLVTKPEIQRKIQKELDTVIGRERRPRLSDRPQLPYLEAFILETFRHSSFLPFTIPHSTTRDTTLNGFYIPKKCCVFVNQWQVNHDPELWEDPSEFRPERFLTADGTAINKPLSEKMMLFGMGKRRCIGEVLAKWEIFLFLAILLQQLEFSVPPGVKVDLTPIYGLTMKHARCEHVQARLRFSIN

[14] = Half life in C57BL/6J mouse at 3 mg/kg, po; assay type: ADME, organism-based; set-up: dose 3 mg/kg, route oral; conditions: in vivo; procedure, shortened: as §2
[15] = Elimination rate constant in C57BL/6J mouse at 3 mg/kg, po; assay type: ADME, organism-based; set-up: dose 3 mg/kg, route oral; conditions: in vivo; procedure, shortened: as §2
[16] = biological target: Cytochrome P450 2D6 (Homo sapiens, UniProt P10635); test: Inhibition of human CYP2D6 expressed in Escherichia coli using bufuralol as substrate up to 100 uM preincubated for 5 mins followed by NADPH addition measured after 20 mins by HPLC analysis; assay type: ADME
[17] = system: Mus musculus; test: Antidiabetic activity in overnight fasted C57BL/6J mouse assessed as decrease in serum glucose level at 3 mg/kg, po administered 0.5 hrs prior to glucose challenge measured at 30 to 60 mins by DPEC-GOD/POD method; assay type: functional, organism-based; set-up: dose 3 mg/kg; procedure, shortened: as §1

Chain of Cytochrome P450 2C9 (P11712 whole entry): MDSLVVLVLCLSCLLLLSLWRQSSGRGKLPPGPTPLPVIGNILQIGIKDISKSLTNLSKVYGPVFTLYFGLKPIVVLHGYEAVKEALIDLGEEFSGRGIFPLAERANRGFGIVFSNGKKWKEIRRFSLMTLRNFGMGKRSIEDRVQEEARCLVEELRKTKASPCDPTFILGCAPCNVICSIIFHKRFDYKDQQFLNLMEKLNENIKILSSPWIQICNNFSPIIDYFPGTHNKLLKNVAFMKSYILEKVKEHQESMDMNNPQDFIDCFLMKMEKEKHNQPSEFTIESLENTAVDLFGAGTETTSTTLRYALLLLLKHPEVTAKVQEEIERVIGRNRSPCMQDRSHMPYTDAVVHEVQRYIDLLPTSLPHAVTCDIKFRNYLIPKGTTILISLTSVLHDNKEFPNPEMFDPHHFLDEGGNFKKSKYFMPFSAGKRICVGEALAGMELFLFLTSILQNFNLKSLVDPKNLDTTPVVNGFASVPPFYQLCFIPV
Chain of Cytochrome P450 2C19 (P33261 whole entry): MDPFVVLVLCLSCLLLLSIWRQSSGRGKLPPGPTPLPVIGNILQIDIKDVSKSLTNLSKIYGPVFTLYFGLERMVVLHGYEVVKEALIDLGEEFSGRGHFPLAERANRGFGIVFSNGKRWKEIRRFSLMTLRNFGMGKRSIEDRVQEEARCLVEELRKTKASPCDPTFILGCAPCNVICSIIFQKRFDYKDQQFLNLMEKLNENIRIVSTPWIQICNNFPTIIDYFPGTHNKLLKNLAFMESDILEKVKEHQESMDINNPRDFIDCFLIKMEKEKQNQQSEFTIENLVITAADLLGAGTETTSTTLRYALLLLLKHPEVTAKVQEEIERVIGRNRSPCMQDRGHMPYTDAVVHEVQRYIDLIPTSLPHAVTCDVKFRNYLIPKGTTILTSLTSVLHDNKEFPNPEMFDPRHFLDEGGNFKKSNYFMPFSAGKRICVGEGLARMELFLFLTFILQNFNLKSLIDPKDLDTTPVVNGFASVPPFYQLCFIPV
Chain of Cytochrome P450 3A4 (P08684 whole entry): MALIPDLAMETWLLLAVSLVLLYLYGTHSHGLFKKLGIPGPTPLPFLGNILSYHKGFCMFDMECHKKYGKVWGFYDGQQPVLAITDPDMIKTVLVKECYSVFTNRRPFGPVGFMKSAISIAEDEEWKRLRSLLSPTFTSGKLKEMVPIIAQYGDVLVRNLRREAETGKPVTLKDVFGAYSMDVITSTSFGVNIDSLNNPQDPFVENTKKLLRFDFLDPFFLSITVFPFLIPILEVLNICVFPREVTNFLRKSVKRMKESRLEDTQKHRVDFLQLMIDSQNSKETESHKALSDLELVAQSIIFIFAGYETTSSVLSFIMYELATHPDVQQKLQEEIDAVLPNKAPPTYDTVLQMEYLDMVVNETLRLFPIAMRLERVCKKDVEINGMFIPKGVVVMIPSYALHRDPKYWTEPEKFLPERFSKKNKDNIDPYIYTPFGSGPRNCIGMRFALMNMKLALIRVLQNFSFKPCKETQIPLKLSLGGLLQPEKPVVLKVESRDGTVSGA
Chain of Cytochrome P450 2D6 (P10635 whole entry): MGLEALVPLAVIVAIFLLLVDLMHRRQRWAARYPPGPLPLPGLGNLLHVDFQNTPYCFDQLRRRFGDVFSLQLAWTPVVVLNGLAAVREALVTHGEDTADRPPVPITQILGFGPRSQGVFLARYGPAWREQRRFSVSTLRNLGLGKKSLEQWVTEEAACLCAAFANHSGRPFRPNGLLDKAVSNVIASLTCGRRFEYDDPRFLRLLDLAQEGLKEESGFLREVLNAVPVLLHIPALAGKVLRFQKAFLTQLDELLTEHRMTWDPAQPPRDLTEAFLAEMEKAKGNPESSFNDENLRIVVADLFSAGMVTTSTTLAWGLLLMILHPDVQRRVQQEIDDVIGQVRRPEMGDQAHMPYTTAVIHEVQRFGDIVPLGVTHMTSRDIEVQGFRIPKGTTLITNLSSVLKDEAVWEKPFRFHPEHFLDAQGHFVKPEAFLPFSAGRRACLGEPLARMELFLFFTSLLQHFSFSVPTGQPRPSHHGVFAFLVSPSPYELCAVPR

| inhibition (INH) [2] | Cmax [4] [ng/mL] | inhibition (INH) [5] | bioavailability [7] [%] | inhibition (INH) [8] | AUC [9] [ng·h/mL] | inhibition (INH) [10] | AUC(0-inf) [11] [ng·h/mL] | Tmax [12] [min] | inhibition (INH) [13] | half-life [14] [min] | k el [15] [s⁻¹] | inhibition (INH) [16] | Structure (SMILES) | Activity [1] [%] | Activity [3] [%] | Activity [6] [%] | Activity [17] |
| --- | --- | --- | --- | --- | --- | --- | --- | --- | --- | --- | --- | --- | --- | --- | --- | --- | --- |
| Not Active | 420 | Not Active | 79.5 | Not Active | 1270 | Not Active | 1010 | 16.8 | Not Active | 539 | 3.33e-05 | Not Active | NC[C@H]1CN(CCc2ccc3c(c2)OCO3)C(=O)C[C@@H]1c1cc(F)ccc1F | 20.62 | 38.9 | 38.29 |  |
|  | 310 |  | 75.7 |  | 740 |  | 560 | 13.2 |  | 93.6 | 0.000233 |  | N[C@@H](CC(=O)N1CCn2c(nnc2C(F)(F)F)C1)Cc1cc(F)c(F)cc1F [SITAGLIPTIN] | 1.48 | 17.9 | 20.8 | Active |
